Measured values pooled from the literature.
Target: Cannabinoid receptor 2 (CNR2, Homo sapiens, UniProt P34972)

SMILES | read-out | mode | method | tested at | notes | measurement | result
CCOC(=O)C(CC)(CCCSCCOCCOCCOCCOCCNC(=O)OC(C)(C)C)NC(=O)c1ccc(C2CC2)c(Cc2ccc(F)cc2)n1 (centres unmarked) | cAMP | agonist |  |  |  | Emax | 91%
CN(CCN1CCC(OC(=O)Nc2ccccc2-c2ccccc2)CC1)C(=O)c1ccc(CN2CCC(C(N)=O)CC2)cc1 | ligand displacement |  | radioligand | 1 µM |  | inhibition | -2%
O=C(Nc1cccnn1)N1CCN([C@@H]2CCOc3cc(C(F)(F)F)ccc32)CC1 | ligand displacement |  |  | 20 µM |  | inhibition | 23%
COc1ccc(S(=O)(=O)N2CCCCC2)cc1C | ligand displacement |  | radioligand | 10 µM |  | inhibition | < 30%
Clc1ccc2c(C3CCN(CCc4c[nH]c5ccccc45)CC3)c[nH]c2c1 | ligand displacement |  | radioligand | 10 µM |  | inhibition | 11%
COCc1c(-c2cc3cc(C)cc(OC)c3s2)c2c(N)ncnn2c1CN1CCNC(=O)C1 | ligand displacement |  | radioligand | 10 µM |  | inhibition | 2%
CCOC(=O)C(CC)(CCCSCCOCCOCCNc1ccc([N+](=O)[O-])c2nonc12)NC(=O)c1ccc(C2CC2)c(Cc2ccc(F)cc2)n1 (racemic) | cAMP | agonist |  |  |  | Emax | 100%
COc1cccc2c(C(=O)c3cccc4ccccc34)cn(CCN3CCOCC3)c12 | ligand displacement |  | radioligand | 1 µM | cell membranes | inhibition | 100%
